Shown are actives, neighbours in structure and some others; about 1.8% of the full set was active somewhere.
NPY1 pot ag – human NPY-Y1 potentiation or agonism, primary screen | NPY-Y1 expressing cells, potentiator/agonist activation | activation, % at 3.6 µM | 220,000 compounds, 0.37% hits | AID 1304; in the data active = activation above about 33%, passing the limit was not always enough;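 note: cells stimulated with NPY at EC10 then isoproterenol at EC100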
Target sequence (P25929 whole entry, looked up): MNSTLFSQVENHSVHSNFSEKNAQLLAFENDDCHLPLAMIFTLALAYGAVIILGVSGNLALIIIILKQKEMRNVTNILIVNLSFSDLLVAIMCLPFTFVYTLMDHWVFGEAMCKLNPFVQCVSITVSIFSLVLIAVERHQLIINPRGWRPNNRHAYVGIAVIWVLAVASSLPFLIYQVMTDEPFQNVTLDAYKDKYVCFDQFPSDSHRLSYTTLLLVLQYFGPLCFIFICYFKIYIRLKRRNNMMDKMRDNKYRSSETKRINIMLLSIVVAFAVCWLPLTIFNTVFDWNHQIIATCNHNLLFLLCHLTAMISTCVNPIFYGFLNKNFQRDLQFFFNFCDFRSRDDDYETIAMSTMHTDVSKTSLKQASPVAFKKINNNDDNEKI
NPY-Y2 antag – NPY-Y2 (human) receptor antagonism. 140,000 compounds, 0.99% hits. P49146. inhibition, % at 2.7 µM. AID 793. NPY-Y2 expressing cells, antagonist mode
NPY-Y2 PAM-ag – potentiators or agonists of human neuropeptide Y receptor Y2 | cells expressing NPY-Y2, potentiator/agonist read-out | activation, % at 3.6 µM | 220,000 compounds, 0.45% hits; in the data active = activation above about 27%;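 note: cells stimulated with NPY near EC25 plus isoproterenol at EC100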
NPY-Y1 antag – NPY-Y1 (human) receptor antagonism; P25929; HEK293-CNG Y1 cells, membrane potential fluorescence; NPY at EC95, then isoproterenol; inhibition, % at 3.6 µM; 200,000 compounds, 1% hits; AID 1040;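 active = inhibition above the campaign mean inhibition of all tested compounds plus 3 SD, cut at about 20% in these data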
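Material: HEK293 Y1/CNG channel cell line | Also added: NPY (25 nM), isoproterenol (1 µM), Ro 20-1724 (25 µM) | Compound: One concentration, 3.6 µM, in 0.4% DMSO | Schedule: 3 h dye uptake, 1 h room-temperature compound, 45 min post-isoproterenol | Signal: Membrane-potential fluorescent dye readout | Read-out: % inhibition of NPY effect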
NPY1 antag conf – human NPY-Y1 antagonism, confirmation; shares compounds with NPY-Y1 antag; HEK293-CNG NPY-Y1, membrane potential fluorescence, cAMP; NPY challenge against isoproterenol-raised cAMP; inhibition, % at 3.6 µM; 1,200 compounds, 21% hits; AID 1254; in the data active = inhibition above about 20%
NPY-Y2 antag ct – human NPY-Y2 antagonism in NPY-Y1 counter-screen; inhibition, % at 3.6 µM; HEK293 NPY-Y2 CNG membrane potential fluorescence; cells given NPY, then isoproterenol; 1,200 compounds, 28% hits; shares compounds with NPY-Y1 antag
Hits are given with their value; i = inactive; nt = no result given; ! = not active in a repeat. Cut-off read from the data, not from the text of the source, unless noted: active = inhibition above about 17%; inactive = the rest.

SMILES | NPY1 pot ag | NPY-Y2 antag | NPY-Y2 PAM-ag | NPY-Y1 antag | NPY1 antag conf | NPY-Y2 antag ct
COc1ccc(-c2cc(C(=O)c3c(N)n(C)c(=O)n(C)c3=O)c3ccccc3n2)cc1OC | i | nt | i | i | nt | nt
CCOc1ccc(C2=Nn3c(nnc3-c3ccccc3OC)SC2)cc1 | i | i | i | 26 | i | 27
O=C(Nc1ccccc1)/C(=C/c1ccccc1)c1ccccc1 | i | i | i | i | nt | nt
Cc1c(C=O)c2ccccc2n1CC(=O)NCc1ccc2c(c1)OCO2 | i | nt | i | i | nt | nt
Cc1ccc(-n2cc(CNCCn3nc(C)cc3C)c(-c3ccc(F)cc3)n2)cc1 | i | nt | i | 26 | 27 | i
Cc1ccc(-c2nnc(N3CCC(C)CC3)c3ccccc23)cc1C | i | nt | i | 26 | i | i
CO/N=C\C(=N\Nc1ccc(OC)cc1)C(=O)c1ccccc1 | i | i | i | 23.3 | i | i
Cc1cc(C)n2ncc(C(=O)NC3CCCCC3)c2n1 | i | nt | i | i | nt | nt
Cc1nn(Cc2ccc(C(=O)Nc3ccc(Br)c4cccnc34)o2)c(C)c1Br | i | i | i | i | nt | nt
Cc1ccccc1-c1nc(CN2CCC(C(=O)NCCCN3CC(C)CC(C)C3)CC2)c(C)o1 (stereo not given) | i | i | i | 23.4 | i | 23.7
CCSc1cc(N2CCOCC2)nc(-c2ccc(Cl)cc2)n1 | i | i | i | i | nt | nt
Cc1ccc(NC(=O)CSc2nnc(C(F)(F)F)n2C)cc1[N+](=O)[O-] | i | i | i | i | nt | nt
CS(=O)(=O)N(CC(=O)NCCSCc1cccc(Cl)c1)c1ccc2c(c1)OCO2 | i | i | i | i | nt | nt
O=C1/C(=C\c2ccc(Br)o2)Cc2ccccc21 | i | i | i | 25 | i | i
O=C(OCC1CC(c2ccccc2Cl)=NO1)c1ccc(Br)cc1 (stereo not given) | i | i | i | i | nt | nt
O=c1cc(CN2CCN(c3ccccc3)CC2)c2c(ccc3ccccc32)o1 | i | i | i | 44.0 | 35.8 | 57.1
Cc1ccc(NC(=O)CSc2nc3ccccc3c(=O)n2CCCN2CCCCC2)cc1Cl | i | nt | i | 22.8 | 45.0 | 55.1
Cc1ccc(-n2cccn2)c(CN2CCC(CO)(CCc3ccccc3)CC2)c1 | i | nt | i | 44.6 | i | 19.4
c1ccc(COc2ccccc2CNC2CCCC2)cc1 | i | nt | i | 31.8 | i | i
Cc1ccc(-c2csc(Nc3ccccc3)[n+]2CCc2ccccc2)cc1 | i | nt | i | 22.3 | i | 18.1
O=C(N/N=C/c1ccc(Br)s1)c1c[nH]c2ccccc12 | i | i | i | 20.1 | i | i
Clc1ccc2nc(N3CCNCC3)nc(-c3ccccc3)c2c1 | i | i | i | 26 | i | 20
COc1ccc(-c2nnn(CC(=O)Nc3sc4c(c3C#N)CCCC4)n2)cc1 | i | i | i | i | nt | nt
O=C1/C(=C/c2ccccn2)SC(=S)N1NS(=O)(=O)c1ccccc1 | i | nt | i | 24 | i | i
CC(C)Nc1nc(NC(C)C)nc(SCCOC(=O)Nc2ccc(Cl)cc2Cl)n1 | i | i | i | 21.4 | i | i
SMILES | NPY1 pot ag | NPY-Y2 antag | NPY-Y2 PAM-ag | NPY-Y1 antag | NPY1 antag conf | NPY-Y2 antag ct
O=C(N/N=C/c1ccccc1O)C1(O)c2ccccc2-c2ccccc21 | i | i | i | i | nt | nt
CCCCn1c(=N)n(CC(O)c2ccccc2)c2ccccc21 (stereo not given) | i | nt | i | nt | nt | nt
CCOc1ccc2nc(NS(=O)(=O)c3ccc(NC(C)=O)cc3)sc2c1 | i | i | i | i | nt | nt
CC(C)Cn1cc(C(=O)N2CCOCC2)c2c3ccccc3n(C)c2c1=O | i | i | i | i | nt | nt
Cc1ccccc1N/C(SCc1ccc(Cl)cc1)=C(/C#N)C(=O)NCc1ccco1 | i | i | i | 34 | i | i
O=C(NCc1ccc(Cl)cc1Cl)C1CCN(S(=O)(=O)c2ccc3c(c2)OCCCO3)CC1 | i | i | i | i | nt | nt
CN(C)CCCOc1ccc(C(C)(C)c2ccccc2)cc1 | i | i | i | 22.8 | i | 22.5
CN(C)CCOc1ccc(C(C)(C)c2ccccc2)cc1 | i | nt | i | i | nt | nt
CCc1cc(-c2[nH]ncc2-c2ccc3c(c2)OCO3)c(O)cc1O | i | i | i | 20.5 | 21.1 | i
Cc1ccc(NC(=O)COC(=O)CN2C(=O)COc3ccccc32)cc1 | i | i | i | i | nt | nt
Cc1cc(C)c(OCC(=O)Nc2nnc(-c3ccco3)o2)c(C)c1 | i | nt | i | 31 | i | i
CC(C)Cn1cc(F)c(=O)n(CC(C)C)c1=O | i | nt | i | i | nt | nt
CC(C)N(CCNCC(O)COc1ccc(C(C)(C)c2ccccc2)cc1)C(C)C (stereo not given) | i | nt | i | 24.8 | i | 26.4
Cc1cc(C[n+]2cc(Cl)ccc2N)c2ncccc2c1 | i | nt | i | nt | nt | nt
Cc1cc(C)nc(SCc2cnc(C)nc2N)n1 | i | nt | i | i | nt | nt
Cc1cccn2c(CNC3CCCc4ccccc43)c(C(=O)N3CCCCC3)nc12 (stereo not given) | i | nt | i | 24 | i | i
CC(C)C(=O)N1CCN(c2ccccc2NC(=O)c2ccc(C#N)cc2F)CC1 | i | nt | i | 41.7 | i | i
O=C(CSc1nc(-c2ccc(F)cc2)cc(C(F)(F)F)n1)NCCN1CCOCC1 | i | i | i | i | nt | nt
N=c1sccn1CC(=O)Nc1ccc(Cl)cc1[N+](=O)[O-] | i | nt | i | nt | nt | nt
CCOC(=O)c1c(C)n(-c2ccc(C)cc2)c2ccc(OCC(O)CNCC3CCCO3)cc12 (stereo not given) | i | nt | i | 59.1 | 61.5 | 72.2
O=C(C1CCN(Cc2ccc(OCc3ccccc3)cc2)CC1)N1CCCC1 | i | i | i | i | nt | nt
COc1ccc(C2Nc3ccccc3C(=O)N2Cc2ccco2)cc1COc1ccc(NC(C)=O)cc1 (stereo not given) | i | i | i | i | nt | nt
COc1ccccc1N(C)S(=O)(=O)c1ccc(C(=O)OCC(=O)NCCC2=CCCCC2)cc1 | i | i | i | i | nt | nt
CCOC(=O)N1CCC(N2CCCC(CO)(Cc3ccccc3C)C2)CC1 (stereo not given) | i | nt | i | i | nt | nt
CC(C)(C)c1ccc(NNC(=O)C2CCC2)cc1 | i | nt | i | nt | nt | nt
SMILES | NPY1 pot ag | NPY-Y2 antag | NPY-Y2 PAM-ag | NPY-Y1 antag | NPY1 antag conf | NPY-Y2 antag ct
COc1ccc(-n2cc(CNCCc3ncc(C)[nH]3)c(-c3ccccc3Cl)n2)cc1 | i | nt | i | i | nt | nt
O=C(CCCOc1ccc(Cl)cc1Cl)N/N=C/c1ccccc1 | i | i | i | i | nt | nt
Cc1c(C(=O)OCC(C)C)[nH]c2c1C(=O)CC(c1cccs1)C2 (stereo not given) | i | i | i | 30 | i | 24
O=C1C=C(c2ccccc2)CC(/C=C/c2ccccc2)C1 (stereo not given) | i | i | i | 23 | i | i
O=C(C1c2ccccc2C(=O)N2CCc3ccccc3C12)N1CCN(Cc2ccccc2)CC1 (stereo not given) | i | i | i | 22.0 | i | i
CCOC(=O)C1=C(C)NC2=C(C(=O)CCC2)C1c1cn(Cc2ccc(Cl)cc2Cl)nc1-c1ccccc1 (stereo not given) | i | i | i | 35 | 30 | 39
CCOc1ncccc1C(=O)N1CCN(c2cccc(C)c2C)CC1 | i | nt | i | 24.1 | i | i

Source: PubChem BioAssay (The Scripps Research Institute Molecular Screening Center)
